Reference: ChEMBL document CHEMBL4680175, “Sulfonamide-based ring-fused analogues for CAN508 as novel carbonic anhydrase inhibitors endowed with antitumor activity: Design, synthesis, and in vitro biological evaluation” (Eur J Med Chem, 2020)
Active and inactive are the calls of the source. The calls are words filed in the database; no cut-off is given here.

What was measured:
IGROV-1 = assay: Antitumor activity against human IGROV1 cells assessed as cell growth inhibition at 10 uM incubated for 48 hrs by sulforhodamine B assay; format: functional; conditions: read-out: GI
Summary of the method: (§1)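 NCI Drug Evaluation Branch protocol: primary single-dose screen at 10 μM across a 57-line human cancer panel. Drug exposure is 48 h. Cell growth and viability are read by sulforhodamine B assay. Data are given as a mean graph of percent growth of treated cells and reported as percentage growth inhibition (GI%).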

SK-MEL-5 = assay: Antitumor activity against human SK-MEL-5 cells assessed as cell growth inhibition at 10 uM incubated for 48 hrs by sulforhodamine B assay; format: functional; conditions: read-out: GI; summary of the method: as §1
NCI/ADR-RES = assay: Antitumor activity against human NCI/ADR-RES cells assessed as cell growth inhibition at 10 uM incubated for 48 hrs by sulforhodamine B assay; format: functional, cell-based; summary of the method: as §1
[1] = biological target: Cyclin-dependent kinase 2/cyclin E1 (Homo sapiens, UniProt P24941); assay: Inhibition of CDK2/cyclin E (unknown origin) expressed in baculovirus infected Sf21 insect cells using histone H1 as substrate in presence of [gamma33P]ATP
SK-MEL-2 = assay: Antitumor activity against human SK-MEL-2 cells assessed as cell growth inhibition at 10 uM incubated for 48 hrs by sulforhodamine B assay; format: functional; conditions: read-out: GI; summary of the method: as §1
HOP-62 = assay: Antitumor activity against human HOP62 cells assessed as cell growth inhibition at 10 uM incubated for 48 hrs by sulforhodamine B assay; format: functional; conditions: read-out: GI; summary of the method: as §1
UO-31 = assay: Antitumor activity against human UO-31 cells assessed as cell growth inhibition at 10 uM incubated for 48 hrs by sulforhodamine B assay; format: functional; conditions: read-out: GI
Summary of the method: (§2)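 NCI one-dose screen: 57-cell-line panel exposed at 10 μM for 48 h, Drug Evaluation Branch protocol. Growth and viability read by sulforhodamine B; data given as percent growth inhibition from the mean-graph of percent growth of treated cells.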

Carbonic anhydrase 12 = Carbonic anhydrase 12 (Homo sapiens, UniProt O43570); assay: Inhibition of recombinant human carbonic anhydrase 12 preincubated with enzyme for 15 mins by phenol red dye based stopped flow CO2 hydrase assay
Carbonic anhydrase 12, sequence (O43570 whole entry): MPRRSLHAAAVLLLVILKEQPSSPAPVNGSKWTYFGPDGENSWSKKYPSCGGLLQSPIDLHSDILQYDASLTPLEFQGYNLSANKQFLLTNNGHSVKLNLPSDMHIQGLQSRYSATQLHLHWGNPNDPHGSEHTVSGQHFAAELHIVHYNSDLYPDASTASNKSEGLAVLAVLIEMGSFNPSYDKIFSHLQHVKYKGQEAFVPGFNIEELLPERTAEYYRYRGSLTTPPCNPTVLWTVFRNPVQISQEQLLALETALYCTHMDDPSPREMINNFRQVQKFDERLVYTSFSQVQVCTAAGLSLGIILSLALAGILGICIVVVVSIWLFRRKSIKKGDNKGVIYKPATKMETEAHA

KM12 = assay: Antitumor activity against human KM12 cells assessed as cell growth inhibition at 10 uM incubated for 48 hrs by sulforhodamine B assay; format: functional; conditions: read-out: GI; summary of the method: as §1
Carbonic anhydrase 1 = Carbonic anhydrase 1 (Homo sapiens, UniProt P00915); assay: Inhibition of recombinant human carbonic anhydrase 1 preincubated with enzyme for 15 mins by phenol red dye based stopped flow CO2 hydrase assay
Carbonic anhydrase 1, sequence (P00915 whole entry): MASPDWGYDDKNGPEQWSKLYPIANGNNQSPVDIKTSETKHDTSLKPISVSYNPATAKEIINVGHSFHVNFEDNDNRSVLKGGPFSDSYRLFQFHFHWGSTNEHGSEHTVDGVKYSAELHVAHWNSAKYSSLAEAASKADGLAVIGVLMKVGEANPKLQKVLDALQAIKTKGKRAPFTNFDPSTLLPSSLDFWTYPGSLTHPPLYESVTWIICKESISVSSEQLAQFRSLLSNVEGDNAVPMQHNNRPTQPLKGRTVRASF

SNB-75 = assay: Antitumor activity against human SNB-75 cells assessed as cell growth inhibition at 10 uM incubated for 48 hrs by sulforhodamine B assay; format: functional; conditions: read-out: GI; summary of the method: as §2
NCI-H522 = assay: Antitumor activity against human NCI-H522 cells assessed as cell growth inhibition at 10 uM incubated for 48 hrs by sulforhodamine B assay; format: functional; conditions: read-out: GI; summary of the method: as §1
RPMI-8226 = assay: Antitumor activity against human RPMI8226 cells assessed as cell growth inhibition at 10 uM incubated for 48 hrs by sulforhodamine B assay; format: functional; conditions: read-out: GI; summary of the method: as §1
OVCAR-3 = assay: Antitumor activity against human OVCAR-3 cells assessed as cell growth inhibition at 10 uM incubated for 48 hrs by sulforhodamine B assay; format: functional; conditions: read-out: GI; summary of the method: as §1
T47D = assay: Antitumor activity against human T-47D cells assessed as cell growth inhibition at 10 uM incubated for 48 hrs by sulforhodamine B assay; format: functional; conditions: read-out: GI; summary of the method: as §2
SF-539 = assay: Antitumor activity against human SF539 cells assessed as cell growth inhibition at 10 uM incubated for 48 hrs by sulforhodamine B assay; format: functional; conditions: read-out: GI; summary of the method: as §1
DU-145 = assay: Antitumor activity against human DU-145 cells assessed as cell growth inhibition at 10 uM incubated for 48 hrs by sulforhodamine B assay; format: functional; conditions: read-out: GI; summary of the method: as §1
K562 = assay: Antitumor activity against human K562 cells assessed as cell growth inhibition at 10 uM incubated for 48 hrs by sulforhodamine B assay; format: functional; conditions: read-out: GI; summary of the method: as §1
CDK9/cyclin T1 = CDK9/cyclin T1 (Homo sapiens, UniProt P50750); assay: Inhibition of human full-length N-terminal GST/His6-tagged CDK9 (1 to 372 residues)/His6-tagged Cyclin-T1 (1 to 726 residues) expressed in sf9 cells using (YSPTSPS)2KK peptide as substrate in presence of [gamma33P]ATP
CDK9/cyclin T1, sequence (O60563 whole entry, the tested form may be a part): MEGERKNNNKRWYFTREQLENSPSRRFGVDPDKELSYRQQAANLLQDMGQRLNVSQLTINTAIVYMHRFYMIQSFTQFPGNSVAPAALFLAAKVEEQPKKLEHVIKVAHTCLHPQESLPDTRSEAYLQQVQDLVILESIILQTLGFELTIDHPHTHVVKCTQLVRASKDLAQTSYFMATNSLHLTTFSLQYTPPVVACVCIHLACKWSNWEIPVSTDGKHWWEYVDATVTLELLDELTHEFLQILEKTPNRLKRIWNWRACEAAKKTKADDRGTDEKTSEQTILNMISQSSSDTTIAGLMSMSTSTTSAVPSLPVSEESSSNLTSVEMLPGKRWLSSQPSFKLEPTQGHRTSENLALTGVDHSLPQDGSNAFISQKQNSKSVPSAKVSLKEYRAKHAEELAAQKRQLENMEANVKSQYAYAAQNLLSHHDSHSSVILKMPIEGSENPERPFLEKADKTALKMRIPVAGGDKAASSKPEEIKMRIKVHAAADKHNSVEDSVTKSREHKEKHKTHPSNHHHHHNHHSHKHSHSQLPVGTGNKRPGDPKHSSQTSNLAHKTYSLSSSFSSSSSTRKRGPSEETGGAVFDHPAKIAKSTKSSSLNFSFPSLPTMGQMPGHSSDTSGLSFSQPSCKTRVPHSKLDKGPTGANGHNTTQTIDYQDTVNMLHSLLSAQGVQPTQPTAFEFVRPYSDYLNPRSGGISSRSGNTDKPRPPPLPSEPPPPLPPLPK
CDK9/cyclin T1, sequence (P50750 whole entry, the tested form may be a part): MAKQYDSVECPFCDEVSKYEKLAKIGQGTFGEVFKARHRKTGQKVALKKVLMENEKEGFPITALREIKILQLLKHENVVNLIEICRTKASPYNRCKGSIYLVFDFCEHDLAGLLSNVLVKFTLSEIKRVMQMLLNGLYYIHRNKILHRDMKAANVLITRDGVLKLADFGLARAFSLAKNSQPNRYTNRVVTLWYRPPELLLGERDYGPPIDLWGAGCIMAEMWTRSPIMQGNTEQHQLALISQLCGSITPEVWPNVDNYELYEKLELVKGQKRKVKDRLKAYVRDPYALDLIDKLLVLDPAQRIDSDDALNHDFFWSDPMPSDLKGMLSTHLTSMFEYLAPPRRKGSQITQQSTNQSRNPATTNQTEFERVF

MCF7 = assay: Antitumor activity against human MCF7 cells assessed as cell growth inhibition at 10 uM incubated for 48 hrs by sulforhodamine B assay; format: functional; conditions: read-out: GI; summary of the method: as §1
U-251 = assay: Antitumor activity against human U251 cells assessed as cell growth inhibition at 10 uM incubated for 48 hrs by sulforhodamine B assay; format: functional; conditions: read-out: GI; summary of the method: as §2
HCT-116 = assay: Antitumor activity against human HCT116 cells assessed as cell growth inhibition at 10 uM incubated for 48 hrs by sulforhodamine B assay; format: functional; conditions: read-out: GI; summary of the method: as §1
RXF 393 = assay: Antitumor activity against human RXF 393 cells assessed as cell growth inhibition at 10 uM incubated for 48 hrs by sulforhodamine B assay; format: functional; conditions: read-out: GI; summary of the method: as §1
Carbonic anhydrase 2 = Carbonic anhydrase 2 (Homo sapiens, UniProt P00918); assay: Inhibition of recombinant human carbonic anhydrase 2 preincubated with enzyme for 15 mins by phenol red dye based stopped flow CO2 hydrase assay
OVCAR-8 = assay: Antitumor activity against human OVCAR-8 cells assessed as cell growth inhibition at 10 uM incubated for 48 hrs by sulforhodamine B assay; format: functional; conditions: read-out: GI; summary of the method: as §1
MOLT-4 = assay: Antitumor activity against human MOLT4 cells assessed as cell growth inhibition at 10 uM incubated for 48 hrs by sulforhodamine B assay; format: functional; conditions: read-out: GI; summary of the method: as §1
SN12C = assay: Antitumor activity against human SN12C cells assessed as cell growth inhibition at 10 uM incubated for 48 hrs by sulforhodamine B assay; format: functional; conditions: read-out: GI; summary of the method: as §1
CCRF-CEM = assay: Antitumor activity against human CCRF-CEM cells assessed as cell growth inhibition at 10 uM incubated for 48 hrs by sulforhodamine B assay; format: functional; conditions: read-out: GI; summary of the method: as §1
MDA-MB-231 = assay: Antitumor activity against human MDA-MB-231/ATCC cells assessed as cell growth inhibition at 10 uM incubated for 48 hrs by sulforhodamine B assay; format: functional; conditions: read-out: GI; summary of the method: as §1
BT-549 = assay: Antitumor activity against human BT-549 cells assessed as cell growth inhibition at 10 uM incubated for 48 hrs by sulforhodamine B assay; format: functional; conditions: read-out: GI; summary of the method: as §1
PC-3 = assay: Antitumor activity against human PC-3 cells assessed as cell growth inhibition at 10 uM incubated for 48 hrs by sulforhodamine B assay; format: functional; conditions: read-out: GI; summary of the method: as §1
SF-268 = assay: Antitumor activity against human SF268 cells assessed as cell growth inhibition at 10 uM incubated for 48 hrs by sulforhodamine B assay; format: functional; conditions: read-out: GI; summary of the method: as §1
Carbonic anhydrase 9 = Carbonic anhydrase 9 (Homo sapiens, UniProt Q16790); assay: Inhibition of recombinant human carbonic anhydrase 9 preincubated with enzyme for 15 mins by phenol red dye based stopped flow CO2 hydrase assay
NCI-H322M = assay: Antitumor activity against human NCI-H322M cells assessed as cell growth inhibition at 10 uM incubated for 48 hrs by sulforhodamine B assay; format: functional; conditions: read-out: GI; summary of the method: as §1
LOX IMVI = assay: Antitumor activity against human LOX IMVI cells assessed as cell growth inhibition at 10 uM incubated for 48 hrs by sulforhodamine B assay; format: functional; conditions: read-out: GI; summary of the method: as §1
MDA-MB-468 = assay: Antitumor activity against human MDA-MB-468 cells assessed as cell growth inhibition at 10 uM incubated for 48 hrs by sulforhodamine B assay; format: functional; conditions: read-out: GI; summary of the method: as §1
NCI-H226 = assay: Antitumor activity against human NCI-H226 assessed as cell growth inhibition at 10 uM incubated for 48 hrs by sulforhodamine B assay; format: functional; conditions: read-out: GI; summary of the method: as §1

IC50 [1] [µM] | Ki (Carbonic anhydrase 12) [µM] | Ki (Carbonic anhydrase 1) [µM] | IC50 (CDK9/cyclin T1) [µM] | Compound | inhibition of growth at 10 µM (SK-MEL-5) [%] | Activity (NCI/ADR-RES) | inhibition of growth at 10 µM (SK-MEL-2) [%] | inhibition of growth at 10 µM (HOP-62) [%] | inhibition of growth at 10 µM (UO-31) [%] | inhibition of growth at 10 µM (KM12) [%] | inhibition of growth at 10 µM (NCI-H522) [%] | inhibition of growth at 10 µM (RPMI-8226) [%] | inhibition of growth at 10 µM (OVCAR-3) [%] | inhibition of growth at 10 µM (T47D) [%] | inhibition of growth at 10 µM (SF-539) [%] | inhibition of growth at 10 µM (K562) [%] | inhibition of growth at 10 µM (MCF7) [%] | inhibition of growth at 10 µM (U-251) [%] | inhibition of growth at 10 µM (HCT-116) [%] | inhibition of growth at 10 µM (RXF 393) [%] | other results
> 12.5 | 0.0109 | 2.44 | > 12.5 | N#Cc1c(-c2ccc(F)cc2)nc2c(/N=N/c3ccc(S(N)(=O)=O)cc3)c(N)nn2c1N | 31 | inactive | 25 | 21 | 38 | 53 | 32 | 60 | 20 | 48 | 28 | 33 | 59 | 28 | 24 | 59 | inhibition of growth at 10 µM (IGROV-1): 36%; inhibition of growth at 10 µM (SNB-75): 33%; inhibition of growth at 10 µM (NCI-H226): 25%; Ki (Carbonic anhydrase 2): 0.399 µM; inhibition of growth at 10 µM (OVCAR-8): 25%; inhibition of growth at 10 µM (MOLT-4): 62%; inhibition of growth at 10 µM (SN12C): 24%; inhibition of growth at 10 µM (CCRF-CEM): 51%; inhibition of growth at 10 µM (MDA-MB-231): 37%; inhibition of growth at 10 µM (PC-3): 29%; Ki (Carbonic anhydrase 9): 0.0088 µM; inhibition of growth at 10 µM (NCI-H322M): 21%; inhibition of growth at 10 µM (LOX IMVI): 28%; inhibition of growth at 10 µM (MDA-MB-468): 71%
> 12.5 | 0.0142 | 2.25 | > 12.5 | N#Cc1c(-c2ccc(Cl)cc2)nc2c(/N=N/c3ccc(S(N)(=O)=O)cc3)c(N)nn2c1N | 31 | inactive | 24 | 24 | 36 | 75 | 29 | 58 | 25 | 56 | 25 | 28 | 51 | 30 | 34 | 29 | inhibition of growth at 10 µM (DU-145): 40%; inhibition of growth at 10 µM (NCI-H226): 25%; Ki (Carbonic anhydrase 2): 0.496 µM; inhibition of growth at 10 µM (OVCAR-8): 25%; inhibition of growth at 10 µM (MOLT-4): 82%; inhibition of growth at 10 µM (SN12C): 27%; inhibition of growth at 10 µM (CCRF-CEM): 65%; inhibition of growth at 10 µM (MDA-MB-231): 52%; inhibition of growth at 10 µM (BT-549): 35%; inhibition of growth at 10 µM (PC-3): 38%; inhibition of growth at 10 µM (SF-268): 23%; Ki (Carbonic anhydrase 9): 0.0313 µM; inhibition of growth at 10 µM (MDA-MB-468): 56%

Compound | IC50 [1] [µM] | Ki (Carbonic anhydrase 12) [µM] | Ki (Carbonic anhydrase 1) [µM] | IC50 (CDK9/cyclin T1) [µM] | inhibition of growth at 10 µM (SK-MEL-5) [%] | Activity (NCI/ADR-RES) | inhibition of growth at 10 µM (SK-MEL-2) [%] | inhibition of growth at 10 µM (HOP-62) [%] | inhibition of growth at 10 µM (UO-31) [%] | inhibition of growth at 10 µM (KM12) [%] | inhibition of growth at 10 µM (NCI-H522) [%] | inhibition of growth at 10 µM (RPMI-8226) [%] | inhibition of growth at 10 µM (OVCAR-3) [%] | inhibition of growth at 10 µM (T47D) [%] | inhibition of growth at 10 µM (SF-539) [%] | inhibition of growth at 10 µM (K562) [%] | inhibition of growth at 10 µM (MCF7) [%] | inhibition of growth at 10 µM (U-251) [%] | inhibition of growth at 10 µM (HCT-116) [%] | inhibition of growth at 10 µM (RXF 393) [%] | other results
Nc1nn2cc(-c3ccc(Br)cc3)[nH]c2c1/N=N/c1ccc(S(N)(=O)=O)cc1 | > 12.5 | 0.0528 | 1.59 | > 12.5 | 45 | inactive | 53 | 37 | 74 | 39 | 55 | 55 | 27 | 46 | 42 | 38 | 33 | 38 | 62 | 55 | inhibition of growth at 10 µM (IGROV-1): 72%; inhibition of growth at 10 µM (SNB-75): 64%; inhibition of growth at 10 µM (DU-145): 47%; Ki (Carbonic anhydrase 2): 0.0493 µM; inhibition of growth at 10 µM (OVCAR-8): 37%; inhibition of growth at 10 µM (MOLT-4): 42%; inhibition of growth at 10 µM (SN12C): 58%; inhibition of growth at 10 µM (CCRF-CEM): 45%; inhibition of growth at 10 µM (MDA-MB-231): 43%; inhibition of growth at 10 µM (BT-549): 25%; inhibition of growth at 10 µM (PC-3): 39%; inhibition of growth at 10 µM (SF-268): 42%; Ki (Carbonic anhydrase 9): 0.0449 µM; inhibition of growth at 10 µM (NCI-H322M): 65%; inhibition of growth at 10 µM (LOX IMVI): 64%; inhibition of growth at 10 µM (MDA-MB-468): 51%
